Source: PubChem (several laboratories)
L major viab: Leishmania major promastigote growth inhibition; inhibition, % at 10 µM; Leishmania major promastigotes, resazurin fluorescence viability; 200,000 compounds, 9% hits; AID 1063;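 also: promastigotes grown with compound for 44 hours at 28 °C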
ABCB1 block: human ABCB1 inhibition, ABCG2 as counter-screen | 190,000 compounds, 0.067% hits | P08183 | CCRF-Adr cells, JC-1 efflux, flow cytometry | inhibition, % at 6.6 µM | AID 1326; in the data active = inhibition above about 40%;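 also: 0% = vehicle and 100% = reference inhibitor; higher value means more JC-1 retained so stronger ABCB1 efflux block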
PKD1 inh: blocks activity of human protein kinase D1; Q15139; PKD1 kinase fluorescence polarization assay; inhibition, % (concentration not given with the values); 200,000 compounds, 0.056% hits; AID 797
GSH fluor: GSH bead compound fluorescence profile. 190,000 compounds, 0.25% hits. fluorescence (KMESF) at 10 µM. GSH beads flow cytometry, compound fluorescence 488/530 nm; hits give high values. AID 1776; in the data active = fluorescence above about 89;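 also: glutathione beads carrying GST-tagged Bcl family fusion proteins plus one bare bead set; values are compound well signal with DMSO vehicle wells as background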
Avidin fluor: avidin bead compound fluorescence profile; fluorescence (KMESF) at 10 µM; Avidin beads, compound fluorescence 488/530 nm, flow cytometry; hits give high values; 220,000 compounds, 0.38% hits; AID 1775; in the data active = fluorescence above about 47
ABCG2 block: blocks JC-1 efflux by human ABCG2 transporter | inhibition, % at 6.6 µM | Q9UNQ0 | IgMXP3 cells, flow cytometry | 190,000 compounds, 0.1% hits | AID 1325;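 active = inhibition above 80%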;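 also: 0% = DMSO and 100% = nicardipine control wells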
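Test system: IgMXP3 (ABCG2) plus far-red-tagged CCRF-Adr (ABCB1) cells. Reagent: JC-1 dye as substrate. Timing: 10 min exposure at 25 °C with rotation, no wash. Measured by: flow cytometric JC-1 green MFI at 530 nm. Read-out: percent efflux inhibition, scaled nicardipine 100% to DMSO 0%. Control set: nicardipine and DMSO wells.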
Active calls of the source: *; x = no result given. This is one part of a sample in which hits are shown more often than they occur. Rule as the data show it, unless noted: active = inhibition above about 50%; inactive = the rest.

SMILES	L major viab	ABCB1 block	PKD1 inh	GSH fluor	Avidin fluor	ABCG2 block
Cn1cnc([N+](=O)[O-])c1S(=O)(=O)c1cccc(Cl)c1	65*	0	-4	8	5	7
CCOc1cc(S(=O)(=O)N2CCC(Cc3ccccc3)CC2)c(OCC)cc1-n1cnnn1	23	1	8	11	9	7
CCC(CO)NCc1ccccc1OC(C)C (centres undefined)	-2	0	2	10	9	0
Cc1noc(C)c1COC(=O)CCCc1c[nH]c2ccccc12	-6	0	-3	258*	6	3
c1ccc(COc2ccc(OCCCN3CCCCC3)cc2)cc1	100*	-1	-6	46	4	-1
COc1ccc(-n2c(NCCN(C)C)nc3sc4c(c3c2=O)CCCCC4)cc1	58*	1	-4	9	9	1
O=C(N[C@@H](Cc1ccccc1)c1nc2ccccc2[nH]1)c1cc([N+](=O)[O-])ccc1Cl	89*	2	5	10	14	9
COCCCNCCCOc1ccc(Cl)cc1Br	88*	1	-7	22	24	3
COc1ccc(NS(=O)(=O)c2ccc(N3CCOCC3)c(NC(=O)c3ccccc3Cl)c2)cc1	97*	28	-17	3	13	14
CCn1c(SCC(=O)Nc2oc(-c3ccccc3)c(-c3ccccc3)c2C#N)nnc1-c1cc(OC)cc(OC)c1	-6	2	6	14	15	7
CN1CCC(CO)(Cc2ccccc2)CC1	2	0	4	11	3	2
Cc1cc(C)c2oc(C(=O)Nc3ccc(S(=O)(=O)N4CCC(C)CC4)cc3)cc(=O)c2c1	87*	2	-5	11	14	47
Cc1c(C(=O)NC(=S)Nc2ccc(N3CCOCC3)cc2)cccc1[N+](=O)[O-]	-3	0	-2	13	9	4
CCOc1cc(CNC(C)C)c(Cl)cc1OCC(=O)NCCc1ccccc1	99*	0	15	11	25	1
CCOc1ccc(Nc2nc(N3CCCC3)nc(N3CCN(c4ccc(OC)cc4)CC3)n2)cc1	55*	0	-3	15	11	1
O=C(Cn1ncc(Cl)c(Cl)c1=O)N1CCN(S(=O)(=O)c2ccc3ccccc3c2)CC1	99*	7	7	14	10	5
CCOC(=O)c1cc2cc([N+](=O)[O-])cc(OC)c2oc1=O	-2	0	2	17	10	15
Cc1ccc(NC(=O)c2ccccc2NS(=O)(=O)c2ccc(Cl)s2)cc1S(=O)(=O)N1CCOCC1	-4	0	-7	20	5	0
O=C(c1ccccc1)C(C(=O)N1CCCCC1)n1ccccc1=O (centres undefined)	2	1	0	11	6	4
Cc1nnc(NC(=O)CSc2nnc(CCc3nc4ccccc4[nH]3)n2C)s1	-3	0	1	5	8	0
Cn1c(=O)n(C)c2cc([N+](=O)[O-])c(N3CCN(S(C)(=O)=O)CC3)cc21	39	1	-5	9	14	21
CN(c1ccccc1)c1ccc(/C=C(\CCC(=O)O)c2nc3ccccc3s2)cc1[N+](=O)[O-]	44	-1	3	2	13	-1
Cc1ccc(-c2cc(C(=O)Nc3cc(C)on3)c3ccccc3n2)cc1	17	1	7	15	11	7
COc1ccc(C(=O)N/C(=C/c2cccs2)c2nc3ccccc3[nH]2)cc1OC	-5	-2	-4	9	5	-4
O=C(Nc1nc2ccccc2n1CCN1CCOCC1)c1cn(-c2ccccc2)nc1-c1ccccc1	96*	3	-4	5	6	9
SMILES	L major viab	ABCB1 block	PKD1 inh	GSH fluor	Avidin fluor	ABCG2 block
O=C(NCCn1cc(SCc2ccc(F)cc2)c2ccccc21)c1c(F)cccc1F	1	2	-7	17	6	12
CC(=O)Nc1ccccc1N(CC(O)Cn1c2ccccc2c2ccccc21)S(=O)(=O)c1ccc(C)cc1 (centres undefined)	64*	14	2	12	8	20
O=[N+]([O-])/C=C/c1cn(Cc2ccc(Cl)cc2)c2ccccc12	99*	-1	-11	22	14	-6
COC(=O)c1ccc(COC(=O)c2ccc(-n3cnnn3)cc2)o1	-3	0	-12	59	5	2
CC(C)NC(=O)C1CCN(C2CCN(C(=O)C3=CCCC3)CC2)CC1	-2	1	-3	9	2	1
CN1/C(=C/C=C(C#N)C#N)C(C)(C)c2ccccc21	0	0	-2	13	10	0
O=C(NC1CCCC1)C(c1cccs1)N(C(=O)c1ccco1)c1ccc2c(c1)OCO2 (centres undefined)	13	1	1	57	7	3
